Assay results from ChEMBL document CHEMBL1143146, “Multicomponent reactions in fungicide research: the discovery of mandipropamid” (2008).
Converted amounts (≈) assume the structure as drawn.

Assays:
[1] = tested on: Phytophthora infestans; experiment: Antifungal activity against Phytophthora infestans in tomato late blight after 4 days; type: functional; conditions: 96 h
Procedure, shortened: (§1)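 Greenhouse trials on whole plants. Disease incidence read after incubation at 20 °C and 95% relative humidity: 4 days on tomato, 6 days on grape. Potency is given as EC80, the concentration in mg L-1 (ppm) giving 80% activity.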

[2] = tested on: Plasmopara viticola; experiment: Antifungal activity against Plasmopara viticola in grape downy mildew after 6 days; type: functional; conditions: 144 h; procedure, shortened: as §1

| SMILES | EC80 [1] | EC80 [2] |
| --- | --- | --- |
| C#CCOc1ccc(CCNC(=O)C(NS(=O)(=O)N(C)C)c2ccc(OC)cc2)cc1OC (stereo not given) | 8 µg/mL (≈ 16.8 µM) | 34.9 µg/mL (≈ 73.4 µM) |
| C#CCOc1ccc(CCNC(=O)C(NS(=O)(=O)N(C)C)c2ccc(C)c(C)c2)cc1OC (stereo not given) | 12.2 µg/mL (≈ 25.8 µM) | 28.7 µg/mL (≈ 60.6 µM) |
| C#CCOc1ccc(CCNC(=O)C(OCC#C)c2cc(Cl)cc(Cl)c2Cl)cc1OC (stereo not given) | > 200 µg/mL | 44.2 µg/mL (≈ 91.9 µM) |
| C#CCOc1ccc(CCNC(=O)C(OCC#C)c2ccc3c(c2)Cc2ccccc2-3)cc1OC (stereo not given) | 4.8 µg/mL (≈ 10.3 µM) | 19.3 µg/mL (≈ 41.5 µM) |
| C#CCOc1ccc(CCNC(=O)C(OCC#C)c2cccs2)cc1OC (stereo not given) | 2.1 µg/mL (≈ 5.48 µM) | 1.4 µg/mL (≈ 3.65 µM) |
| C#CCOc1ccc(CCNC(=O)C(OCC#C)c2cc(F)c(F)c(F)c2)cc1OC (stereo not given) | 26.2 µg/mL (≈ 60.7 µM) | 19.7 µg/mL (≈ 45.7 µM) |
| C#CCOc1ccc(CCNC(=O)C(NS(=O)(=O)N(C)C)c2ccc(SC)cc2)cc1OC (stereo not given) | 34.9 µg/mL (≈ 71 µM) | 16.2 µg/mL (≈ 33 µM) |
| C#CCOc1ccc(CCNC(=O)C(OCC#C)c2cccc(Cl)c2Cl)cc1OC (stereo not given) | 168 µg/mL (≈ 377 µM) | 25.5 µg/mL (≈ 57.1 µM) |
| C#CCOc1ccc(CCNC(=O)C(CC2=C(C)CCCC2(C)C)OCC#C)cc1OC (stereo not given) | 51.4 µg/mL (≈ 117 µM) | 124 µg/mL (≈ 283 µM) |
| C#CCOc1ccc(CCNC(=O)C(OCC#C)c2ccc(Br)cc2F)cc1OC (stereo not given) | 5.3 µg/mL (≈ 11.2 µM) | 1.8 µg/mL (≈ 3.79 µM) |
| C#CCOc1ccc(CCNC(=O)C(NS(=O)(=O)N(C)C)c2ccc(CC)cc2)cc1OC (stereo not given) | 2.6 µg/mL (≈ 5.49 µM) | 5.1 µg/mL (≈ 10.8 µM) |
| C#CCOc1ccc(CCNC(=O)C(NS(=O)(=O)N(C)C)c2cccc(C)c2)cc1OC (stereo not given) | 150 µg/mL (≈ 326 µM) | 116 µg/mL (≈ 253 µM) |
| C#CCOc1ccc(CCNC(=O)C(OCC#C)c2ccc(F)cc2)cc1OC (stereo not given) | 1.8 µg/mL (≈ 4.55 µM) | 3.4 µg/mL (≈ 8.6 µM) |
| C#CCOc1ccc(CCNC(=O)C(OCC#C)c2ccc(CC)cc2)cc1OC (stereo not given) | 7.5 µg/mL (≈ 18.5 µM) | 3.1 µg/mL (≈ 7.64 µM) |
| C#CCOc1ccc(CCNC(=O)C(OCC#C)c2ccc(F)cc2F)cc1OC (stereo not given) | 4.6 µg/mL (≈ 11.1 µM) | 5 µg/mL (≈ 12.1 µM) |
| C#CCOc1ccc(CCNC(=O)C(OCC#C)c2cccc(Br)c2)cc1OC (stereo not given) | 4.9 µg/mL (≈ 10.7 µM) | 4.9 µg/mL (≈ 10.7 µM) |
| C#CCOc1ccc(CCNC(=O)C(NS(=O)(=O)N(C)C)c2ccc(Br)cc2)cc1OC (stereo not given) | 7.8 µg/mL (≈ 14.9 µM) | 39.4 µg/mL (≈ 75.1 µM) |
| C#CCOc1ccc(CCNC(=O)C(COc2ccc(C)cc2)OCC#C)cc1OC (stereo not given) | 0.1 µg/mL (≈ 0.237 µM) | 1.8 µg/mL (≈ 4.27 µM) |
| C#CCOc1ccc(CCNC(=O)C(COc2ccc(Cl)cc2)OCC#C)cc1OC (stereo not given) | 0.02 µg/mL (≈ 0.0453 µM) | 0.6 µg/mL (≈ 1.36 µM) |
| C#CCOc1ccc(CCNC(=O)C(NS(=O)(=O)N(C)C)c2ccc(Cl)cc2)cc1OC (stereo not given) | 10.6 µg/mL (≈ 22.1 µM) | 13.8 µg/mL (≈ 28.8 µM) |

| SMILES | EC80 [1] | EC80 [2] |
| --- | --- | --- |
| C#CCOc1ccc(CCNC(=O)C(OCC#C)c2cccc(F)c2)cc1OC (stereo not given) | 10.2 µg/mL (≈ 25.8 µM) | 1.8 µg/mL (≈ 4.55 µM) |
| C#CCOc1ccc(CCNC(=O)C(OCC#C)c2cccc(OC)c2)cc1OC (stereo not given) | 46.2 µg/mL (≈ 113 µM) | 1.7 µg/mL (≈ 4.17 µM) |
| C#CCOc1ccc(CCNC(=O)C(NS(=O)(=O)N(C)C)c2ccc(F)c(Cl)c2)cc1OC (stereo not given) | 186 µg/mL (≈ 374 µM) | 59.8 µg/mL (≈ 120 µM) |
| C#CCOc1ccc(CCNC(=O)C(NS(=O)(=O)N(C)C)c2ccc(F)c(F)c2)cc1OC (stereo not given) | 110 µg/mL (≈ 228 µM) | 46.3 µg/mL (≈ 96.2 µM) |
| C#CCOc1ccc(CCNC(=O)C(NS(=O)(=O)N(C)C)c2ccc(CCC)cc2)cc1OC (stereo not given) | 3.1 µg/mL (≈ 6.36 µM) | 16.7 µg/mL (≈ 34.2 µM) |
| C#CCOc1ccc(CCNC(=O)C(NS(=O)(=O)N(C)C)c2ccc(C(C)C)cc2)cc1OC (stereo not given) | 26.2 µg/mL (≈ 53.7 µM) | 14.6 µg/mL (≈ 29.9 µM) |
| C#CCOc1ccc(CCNC(=O)C(NS(=O)(=O)N(C)C)c2ccc(Cl)c(Cl)c2)cc1OC (stereo not given) | 19.2 µg/mL (≈ 37.3 µM) | 51.5 µg/mL (≈ 100 µM) |
| C#CCOc1ccc(CCNC(=O)C(OCC#C)c2ccccc2)cc1OC (stereo not given) | 0.5 µg/mL (≈ 1.32 µM) | 1.3 µg/mL (≈ 3.44 µM) |
| C#CCOc1ccc(CCNC(=O)C(NS(=O)(=O)N(C)C)c2ccc(F)cc2)cc1OC (stereo not given) | 45.7 µg/mL (≈ 98.6 µM) | 78.3 µg/mL (≈ 169 µM) |
| C#CCOc1ccc(CCNC(=O)C(OCC#C)C2CCCCC2)cc1OC (stereo not given) | 47.6 µg/mL (≈ 124 µM) | 5.3 µg/mL (≈ 13.8 µM) |
| C#CCOc1ccc(CCNC(=O)C(OCC#C)c2ccc(C)c(Cl)c2)cc1OC (stereo not given) | 2.4 µg/mL (≈ 5.63 µM) | 1.5 µg/mL (≈ 3.52 µM) |
| C#CCOc1ccc(CCNC(=O)C(OCC#C)c2ccc(C=C)cc2)cc1OC (stereo not given) | 3.3 µg/mL (≈ 8.18 µM) | 2 µg/mL (≈ 4.96 µM) |
| C#CCOc1ccc(CCNC(=O)C(OCC#C)c2ccc(Cl)c(Cl)c2)cc1OC (stereo not given) | 4.8 µg/mL (≈ 10.8 µM) | 3.4 µg/mL (≈ 7.62 µM) |
| C#CCOc1ccc(CCNC(=O)C(OCC#C)c2ccc(Br)cc2)cc1OC (stereo not given) | 3.4 µg/mL (≈ 7.45 µM) | 2.6 µg/mL (≈ 5.7 µM) |
| C#CCOc1ccc(CCNC(=O)C(OCC#C)c2ccc(C)cc2)cc1OC (stereo not given) | 9.7 µg/mL (≈ 24.8 µM) | 5.2 µg/mL (≈ 13.3 µM) |
| C#CCOc1ccc(CCNC(=O)C(OCC#C)c2ccc3c(c2)OCCO3)cc1OC (stereo not given) | 16.7 µg/mL (≈ 38.3 µM) | 2.2 µg/mL (≈ 5.05 µM) |
| C#CCOc1ccc(CCNC(=O)C(COCc2ccccc2)OCC#C)cc1OC (stereo not given) | 0.3 µg/mL (≈ 0.712 µM) | 20.4 µg/mL (≈ 48.4 µM) |
| C#CCOc1ccc(CCNC(=O)C(OCC#C)c2cccc(Cl)c2)cc1OC (stereo not given) | 3.7 µg/mL (≈ 8.98 µM) | 2.4 µg/mL (≈ 5.83 µM) |
| C#CCOc1ccc(CCNC(=O)C(NS(=O)(=O)N(C)C)c2ccc(C(F)(F)F)cc2)cc1OC (stereo not given) | 3.4 µg/mL (≈ 6.62 µM) | 5.8 µg/mL (≈ 11.3 µM) |
| C#CCOc1ccc(CCNC(=O)C(OCC#C)c2ccc(CCCC)cc2)cc1OC (stereo not given) | 25.9 µg/mL (≈ 59.7 µM) | 10.4 µg/mL (≈ 24 µM) |

| SMILES | EC80 [1] | EC80 [2] |
| --- | --- | --- |
| C#CCOc1ccc(CCNC(=O)C(OCC#C)c2cccc(C(F)(F)F)c2)cc1OC (stereo not given) | 5 µg/mL (≈ 11.2 µM) | 3.8 µg/mL (≈ 8.53 µM) |
| C#CCOc1ccc(CCNC(=O)C(OCC#C)c2ccc(SC)cc2)cc1OC (stereo not given) | 7.6 µg/mL (≈ 17.9 µM) | 5.3 µg/mL (≈ 12.5 µM) |
| C#CCOc1ccc(CCNC(=O)C(NS(=O)(=O)N(C)C)c2ccc(OCC)cc2)cc1OC (stereo not given) | 24.7 µg/mL (≈ 50.4 µM) | 35 µg/mL (≈ 71.5 µM) |
| C#CCOc1ccc(CCNC(=O)C(Cc2ccc(Cl)cc2)OCC#C)cc1OC (stereo not given) | 26.3 µg/mL (≈ 61.7 µM) | 18.6 µg/mL (≈ 43.7 µM) |
| C#CCOc1ccc(CCNC(=O)C(OCC#C)c2ccc(C)c(C)c2)cc1OC (stereo not given) | 3.2 µg/mL (≈ 7.89 µM) | 1.6 µg/mL (≈ 3.95 µM) |
| C#CCOc1ccc(CCNC(=O)C(OCC#C)c2ccc(CCC)cc2)cc1OC (stereo not given) | 4.4 µg/mL (≈ 10.5 µM) | 1.7 µg/mL (≈ 4.05 µM) |
| C#CCOc1ccc(CCNC(=O)C(OCC#C)c2ccc(C(F)(F)F)cc2)cc1OC (stereo not given) | 8 µg/mL (≈ 18 µM) | 11.6 µg/mL (≈ 26 µM) |
| C#CCOc1ccc(CCNC(=O)C(OCC#C)c2ccccc2Cl)cc1OC (stereo not given) | 81.1 µg/mL (≈ 197 µM) | > 200 µg/mL |
| C#CCOc1ccc(CCNC(=O)C(OCC#C)c2ccc(COC)cc2)cc1OC (stereo not given) | 2.6 µg/mL (≈ 6.17 µM) | 13.8 µg/mL (≈ 32.7 µM) |
| C#CCOc1ccc(CCNC(=O)C(OCC#C)c2cc(C)cc(C)c2)cc1OC (stereo not given) | 41.9 µg/mL (≈ 103 µM) | 56.4 µg/mL (≈ 139 µM) |
| C#CCOc1ccc(CCNC(=O)C(NS(=O)(=O)N(C)C)c2ccccc2C)cc1OC (stereo not given) | > 200 µg/mL | > 200 µg/mL |
| C#CCOc1ccc(CCNC(=O)C(OCC#C)c2cccc(C)c2)cc1OC (stereo not given) | 6.4 µg/mL (≈ 16.3 µM) | 1.7 µg/mL (≈ 4.34 µM) |
| C#CCOc1ccc(CCNC(=O)C(OCC#C)c2ccc(OC)cc2)cc1OC (stereo not given) | 2.3 µg/mL (≈ 5.64 µM) | 1.6 µg/mL (≈ 3.93 µM) |
| C#CCOc1ccc(CCNC(=O)C(NS(=O)(=O)N(C)C)c2ccc(C)cc2)cc1OC (stereo not given) | 2.5 µg/mL (≈ 5.44 µM) | 3.2 µg/mL (≈ 6.96 µM) |
| C#CCOc1ccc(CCNC(=O)C(NS(=O)(=O)N(C)C)c2ccc(OC(F)(F)F)cc2)cc1OC (stereo not given) | 18.8 µg/mL (≈ 35.5 µM) | 46.4 µg/mL (≈ 87.6 µM) |
| C#CCOc1ccc(CCNC(=O)C(OCC#C)c2ccc(C(C)C)cc2)cc1OC (stereo not given) | 6.1 µg/mL (≈ 14.5 µM) | 2.8 µg/mL (≈ 6.67 µM) |
| C#CCOc1ccc(CCNC(=O)C(NS(=O)(=O)N(C)C)c2ccccc2)cc1OC (stereo not given) | 81.2 µg/mL (≈ 182 µM) | 28.5 µg/mL (≈ 64 µM) |
| C#CCOc1ccc(CCNC(=O)C(NS(=O)(=O)N(C)C)c2ccc(C(C)(C)C)cc2)cc1OC (stereo not given) | 143 µg/mL (≈ 285 µM) | 20.2 µg/mL (≈ 40.3 µM) |
| C#CCOc1ccc(CCNC(=O)C(OCC#C)c2cccnc2)cc1OC (stereo not given) | 186 µg/mL (≈ 492 µM) | > 200 µg/mL |
| C#CCOc1ccc(CCNC(=O)C(OCC#C)c2ccc(Cl)cc2)cc1OC (stereo not given) [MANDIPROPAMID] | 0.1 µg/mL (≈ 0.243 µM) | 1.2 µg/mL (≈ 2.91 µM) |
